According to ChEMBL document CHEMBL1144824, “Oximes: metabolic activation and structure-allergenic activity relationships” (J Med Chem, 2008):

How the values were obtained:
Mus musculus [1] = assay: Dermal toxicity in CBA/Ca mouse assessed as skin sensitization stimulation index by measuring increase in [3H]thymidine incorporation at 1% w/v administered on ear dorsum by local lymph node assay relative to control; type: organism-based, Skin of body; settings: in vivo, topical_or_ocular
Procedure, shortened: (§1)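 Female CBA/Ca mice, 8 weeks, n = 3 or 4 per group, 25 µL of test compound in vehicle per OECD 429 LLNA; vehicle-only controls. Day 5: 250 µL PBS with 20 µCi [3H]thymidine i.v. After 5 h, draining auricular nodes were pooled per group, cells suspended and counted by β-scintillation. SI = mean dpm/node of test group over control; SI above 3 counted positive.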

Mus musculus [2] = species: Mus musculus; assay: Dermal toxicity in CBA/Ca mouse assessed as drug level inducing 3 times increase in skin sensitization stimulation index by measuring [3H]thymidine incorporation relative to control; type: organism-based; settings: in vivo
Procedure, shortened: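 Local lymph node assay per OECD Guideline 429 in female CBA/Ca mice, 8 weeks old, groups of 3 or 4. Each mouse got 25 µL of test compound in vehicle; controls got vehicle alone. Five days after first treatment, mice were dosed i.v. with 20 µCi [3H]thymidine in PBS. Auricular lymph nodes were pooled per group 5 h later and counted by β-scintillation. Value is the concentration giving SI (test/control) of 3.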

[3] = Dermal toxicity in CBA/Ca mouse assessed as skin sensitization stimulation index by measuring increase in [3H]thymidine incorporation at 10% w/v administered on ear dorsum by local lymph node assay relative to control; set-up: species or system Skin of body; settings: in vivo, topical_or_ocular; procedure, shortened: as §1
Mus musculus [4] = assay: Dermal toxicity in CBA/Ca mouse assessed as skin sensitization stimulation index by measuring increase in [3H]thymidine incorporation at 5% w/v administered on ear dorsum by local lymph node assay relative to control; type: organism-based, Skin of body; settings: in vivo, topical_or_ocular; procedure, shortened: as §1
Mus musculus [5] = assay: Dermal toxicity in CBA/Ca mouse assessed as skin sensitization stimulation index by measuring increase in [3H]thymidine incorporation at 20% w/v administered on ear dorsum by local lymph node assay relative to control; type: organism-based, Skin of body; settings: in vivo, topical_or_ocular; procedure, shortened: as §1
Mus musculus [6] = assay: Dermal toxicity in CBA/Ca mouse assessed as skin sensitization stimulation index by measuring increase in [3H]thymidine incorporation at 0.1% w/v administered on ear dorsum by local lymph node assay relative to control; type: organism-based, Skin of body; settings: in vivo, topical_or_ocular; procedure, shortened: as §1

Compound | Activity (Mus musculus [1]) | Activity (Mus musculus [2]) [mM] | Activity [3] | Activity (Mus musculus [4]) | Activity (Mus musculus [5]) | Activity (Mus musculus [6])
ON=C1CCCCC1 [CYCLOHEXANONE OXIME] | 0.9 | > 1800 | 1.17 | 0.77 | 0.84 | 0.96
CC1=C(C)/C(=N/O)CCC1 | 1.24 | > 1400 | 1.16 | 1.43 | 1.3 | 1.1
C/C=C/C(CC)=N/O | 0.99 | 790 | 3.34 | 1.69 | 6.62 | 0.99
CC1=CCCC/C1=N\O | 2.36 | 160 | 7.91 | 5.03 | 11.3 | 1
CC1=C/C(=N/O)CCC1 | 2.1 | 180 | 5.34 | 5.06 | 7.3 | 0.76
O/N=C\c1ccccc1 | 1.8 | > 1700 | 2.33 | 1.55 | 2.56 | 1.75
O/N=C1/C=CCCC1 | 4.1 | 55 |  | 7.6 |  | 1.54
